{"source": "ChEMBL document CHEMBL3351603", "about": "“Design of a hydrogen peroxide-activatable agent that specifically targets cancer cells” (Bioorg Med Chem, 2014)", "key": {"[1]": {"assay": "Cytotoxicity against human MA9.3 cells after 48 hrs by MTT assay", "format": "functional, cell-based", "summary_of_the_method": "(§1)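 Cells seeded at 4 × 10^4/well and held overnight at 37°C. Exposed 48 h to freshly dissolved compound. Cells were then pelleted, the medium replaced with fresh medium holding MTT (5 mg/mL stock), and incubated 4 h. Formazan dissolved in DMSO and read at 575 nm. IC50 from a four-parameter sigmoid fit. Triplicates, assay run twice. MA9.3RAS (MLL-AF9 + NrasG12D-transformed CD34+ cells) grown in IMDM with 20% bovine calf serum. Cord-blood CD34+ cells grown in the same medium plus SCF, IL-3, IL-6, Flt-3L and TPO.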"}, "[2]": {"assay": "Selectivity ratio of IC50 for human primary CD34+ blood stem cells to IC50 for human MA9.3 cells", "conditions": "primary CD34+ blood stem cells versus MA9.3 cells, read-out: Ratio IC50"}, "Homo sapiens": {"organism": "Homo sapiens", "assay": "Decrease in ROS level in human MA9.3 cells at 20 uM DCF fluorescence assay", "format": "functional, cell-based", "conditions": "TDE = time-dependent effect", "summary_of_the_method": "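Actively growing MA9.3RAS cells suspended in 1× HBSS at 4×10^5 cells/ml. DCF-DA added to 10 μM final, with HBSS alone as blank. Compound added in HBSS to 20 μM final. Plate held at 37°C and fluorescence (ex 485/em 535 nm) read every 15 min for 1 h, with light exposure limited. Mean ± SD of six replicates, unpaired t-test.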"}, "[3]": {"assay": "Decrease in ROS level in human MA9.3 cells assessed as fluorescence intensity at 20 uM DCF fluorescence assay (reference value: 1.06 +/- 0.13 no_unit)", "format": "functional"}, "[4]": {"assay": "Decrease in KEAP1 protein expression in human MA9.3 cells at 20 uM after 24 hrs relative to control"}, "[5]": {"assay": "Cytotoxicity against human CD34-positive blood stem/progenitor cells after 48 hrs by MTT assay", "format": "cell-based", "summary_of_the_method": "as §1"}}}
{"smiles": "CC(=O)Nc1cc(O)ccc1O", "values": [{"measurement": "IC50", "setting": "[1]", "value": 35, "unit": "µM"}]}
{"smiles": "O=C(CO)Nc1cc(O)ccc1O", "values": [{"measurement": "IC50", "setting": "[1]", "value": 12, "unit": "µM"}]}
{"smiles": "O=C(CNc1ccccc1)Nc1cc(O)ccc1O", "values": [{"measurement": "IC50", "setting": "[1]", "value": 13, "unit": "µM"}]}
{"smiles": "COc1cc(/C=C/C(=O)N2CCC=CC2=O)cc(OC)c1OC", "note": "[PIPLARTINE]", "values": [{"measurement": "selectivity ratio", "setting": "[2]", "value": 3.7}, {"measurement": "IC50", "setting": "[1]", "value": 2, "unit": "µM"}]}
{"smiles": "O=C(CNC1CCCCC1)Nc1cc(O)ccc1O", "values": [{"measurement": "Activity", "setting": "Homo sapiens", "value": "tde"}, {"measurement": "selectivity ratio", "setting": "[2]", "value": 11.5}, {"measurement": "Flu intensity", "setting": "[3]", "value": 4.31}, {"measurement": "Ratio", "setting": "[4]", "value": 0.65}, {"measurement": "IC50", "setting": "[1]", "value": 2, "unit": "µM"}, {"measurement": "Activity", "setting": "[5]", "value": "Non-toxic"}]}
{"smiles": "CN(CC(=O)Nc1cc(O)ccc1O)c1ccccc1", "values": [{"measurement": "selectivity ratio", "setting": "[2]", "value": 2}, {"measurement": "IC50", "setting": "[1]", "value": 6, "unit": "µM"}]}
{"smiles": "NC1=CC(=O)C=CC1=O", "values": [{"measurement": "IC50", "setting": "[1]", "value": 16, "unit": "µM"}]}
{"smiles": "CN(CC(=O)NC1=CC(=O)C=CC1=O)c1ccccc1", "values": [{"measurement": "IC50", "setting": "[1]", "value": 21, "unit": "µM"}]}
{"smiles": "COc1ccc(OC)c(NC(=O)CN(C)c2ccccc2)c1", "values": [{"measurement": "IC50", "setting": "[1]", "value": "> 100", "unit": "µM"}]}
{"smiles": "C=C1C(=O)O[C@@H]2[C@H]3O[C@]3(C)CC/C=C(\\C)CC[C@@H]12", "values": [{"measurement": "selectivity ratio", "setting": "[2]", "value": 2.1}, {"measurement": "IC50", "setting": "[1]", "value": 3, "unit": "µM"}]}
{"smiles": "O=C(CSc1ccccc1)Nc1cc(O)ccc1O", "values": [{"measurement": "IC50", "setting": "[1]", "value": 5, "unit": "µM"}]}
{"smiles": "CN(CC(=O)Nc1cc(O)ccc1O)C1CCCCC1", "values": [{"measurement": "selectivity ratio", "setting": "[2]", "value": 3.8}, {"measurement": "IC50", "setting": "[1]", "value": 9, "unit": "µM"}]}
{"smiles": "O=C(COc1ccccc1)Nc1cc(O)ccc1O", "values": [{"measurement": "IC50", "setting": "[1]", "value": 3, "unit": "µM"}]}
{"smiles": "CCCN(C)CC(=O)Nc1cc(O)ccc1O", "values": [{"measurement": "IC50", "setting": "[1]", "value": 18, "unit": "µM"}]}
{"smiles": "CN(CC(=O)Nc1cccc(O)c1)c1ccccc1", "values": [{"measurement": "IC50", "setting": "[1]", "value": "> 100", "unit": "µM"}]}
{"smiles": "CN(CC(=O)Nc1ccccc1O)c1ccccc1", "values": [{"measurement": "IC50", "setting": "[1]", "value": "> 100", "unit": "µM"}]}
